SENP7 block: blocks the human protease SENP7. inhibition, % at 5 µM. recombinant SENP7, Z-RLRGG-aminoluciferin luminescence, 40 min. 330,000 compounds, 1.5% hits. Q9BQF6. AID 434973;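 active means inhibition above about 50% at the single test dose, limit read from the data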
Target sequence (Q9BQF6 706-1050 limits assumed): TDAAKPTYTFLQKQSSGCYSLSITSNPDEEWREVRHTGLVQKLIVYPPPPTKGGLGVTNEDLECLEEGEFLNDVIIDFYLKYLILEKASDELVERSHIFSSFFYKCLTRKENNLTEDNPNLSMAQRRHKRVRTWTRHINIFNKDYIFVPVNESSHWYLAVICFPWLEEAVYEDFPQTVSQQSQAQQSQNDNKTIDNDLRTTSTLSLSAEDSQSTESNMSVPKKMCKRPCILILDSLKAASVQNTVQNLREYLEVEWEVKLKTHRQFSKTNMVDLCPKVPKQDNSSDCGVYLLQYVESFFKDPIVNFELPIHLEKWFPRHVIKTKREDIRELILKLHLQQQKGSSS
HSP90 refold inh: inhibitors of HSP90 luciferase refolding in rabbit reticulocyte lysate. luciferase refolding luminescence, 3 h. inhibition, % at 5.6 µM. 290,000 compounds, 0.91% hits. AID 1789;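 active means inhibition above the screen-wide mean plus 3 SD, computed separately per campaign, cut at about 16% in these data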;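 further: inhibitors lower the luminescence because luciferase stays unfolded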
SENP6 inh: blocks the human protease SENP6; Q9GZR1; Recombinant SENP6 catalytic domain, aminoluciferin luminescence; inhibition, % at 10 µM; 330,000 compounds, 1.8% hits; AID 2599;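 active means inhibition above about 50% at the single tested dose, limit read from the data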
SENP8 block-1: SENP8 protease inhibition. Q96LD8. purified SENP8, Z-RLRGG-aminoluciferin cleavage, luminescence. inhibition, % at 10 µM. 330,000 compounds, 1.2% hits. AID 2540; in the data active means inhibition above about 50%
Target sequence (Q96LD8 whole entry, looked up): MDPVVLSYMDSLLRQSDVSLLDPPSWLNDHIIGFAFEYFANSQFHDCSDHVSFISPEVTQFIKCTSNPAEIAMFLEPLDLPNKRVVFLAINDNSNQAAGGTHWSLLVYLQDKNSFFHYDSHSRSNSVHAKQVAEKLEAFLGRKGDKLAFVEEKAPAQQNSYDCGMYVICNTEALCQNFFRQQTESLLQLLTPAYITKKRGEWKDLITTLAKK
SENP8 block-2: blocks human SENP8 cleavage of Nedd8 substrate | Q96LD8 | recombinant SENP8, Nedd8 substrate fluorescence | inhibition, % at 20 µM | 360,000 compounds, 0.64% hits | AID 602440; in the data active means inhibition mostly above about 40%, no sharp cut-off; inactive means mostly below about 27%
SENP1 inh: blocks the human SENP1 SUMO protease catalytic domain | Q9P0U3 | recombinant SENP1 catalytic domain, CyPet-SUMO1-YPet FRET cleavage | inhibition, % at 10 µM | 360,000 compounds, 0.21% hits;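 active means inhibition at least 30% at 10 µM, raw YFP signal under a set limit, fluorescence ratio 0.5 to 1.5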
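Compound: 10 µM single point, 0.5% DMSO; Test system: hSENP1 catalytic domain, recombinant; Timing: 50 min reaction at room temperature; Technique: FRET, CFP and YFP emission; Control set: no-enzyme wells low, DMSO-plus-enzyme wells high control.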
HSP90 inh confirm: HSP90 inhibition, confirmation assay. shares compounds with HSP90 refold inh. rabbit reticulocyte lysate, luciferase refolding luminescence, 3 h. inhibition, % at 5.9 µM. 2,300 compounds, 64% hits. AID 1846; in the data active means inhibition above about 18%
FLuc counter: counter-screen for HSP90 inhibitors: inhibitors of firefly luciferase. purified native firefly luciferase, luminescence. 2,300 compounds, 48% hits. shares compounds with HSP90 refold inh. inhibition, % at 5.9 µM;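 active means inhibition above the mean inhibition of all tested sample wells plus 3 SD, cut at about 10% in these data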
Hits are given with their value; - = inactive; . = not tested or not shown. This is a sample that favours compounds with a hit; in the whole collection about 2.9% have one here.

SMILES	SENP7 block	HSP90 refold inh	SENP6 inh	SENP8 block-1	SENP8 block-2	SENP1 inh	HSP90 inh confirm	FLuc counter
Cc1ccc(NC(=O)c2cc(F)c(F)cc2Cl)nc1	-	-	-	-	-	-	.	.
COc1ccc(N2CCN(C(=O)C3CCCN3S(=O)(=O)c3cccc4nsnc34)CC2)cc1 (stereo not given)	-	-	-	-	-	-	.	.
COc1ccc(/C=C/C(=O)NC(=S)NNC(=O)c2cc(OC)c(OC)c(OC)c2)cc1OC	-	-	-	-	-	-	.	.
CC(=O)Nc1ccc(S(=O)(=O)Nc2nccc(C)n2)cc1	-	-	-	-	-	-	.	.
O=S(N1CCCCC1)C12CC3CC(CC(C3)C1)C2 (stereo not given)	-	40	-	-	-	-	-	-
CC(=O)Nc1cccc(-c2cc(-c3c(Cl)cccc3Cl)no2)c1	-	19	-	-	-	-	-	-
Nc1c(C(=O)OCC2CCCO2)c2nc3ccccc3nc2n1C1CCCC1 (stereo not given)	-	17	-	-	-	-	-	-
COc1ccc(C(=O)Nc2ccccc2C(=O)N/N=C/c2ccco2)cc1	-	-	-	-	-	-	.	.
O=C(CSc1cn(CCNC(=O)c2ccccc2)c2ccccc12)NCc1ccco1	-	28	-	-	-	-	25	-
O=C(O)c1ccc(NNC(=S)Nc2cc(C(F)(F)F)ccc2Cl)cc1	-	61	-	-	-	-	54	53
O=C(CSc1n[nH]c(=O)n1C1CC1)Nc1ccc(Cl)c(Cl)c1	-	-	-	-	-	-	.	.
Cn1cccc1-c1cc(C(=O)N/N=C/c2ccc(Cl)cc2)[nH]n1	-	19	-	-	-	-	-	-
Cc1nc(C)n(CCNC(=O)c2ccco2)n1	-	36	-	-	-	-	-	-
O=C(COc1cccc(Cl)c1)Nc1ccc2c(c1)CCC2	-	-	-	-	-	-	.	.
Cc1cc(-c2nc(-c3ccc(C(C)(C)C)cc3)no2)no1	-	-	-	-	-	-	.	.
C/C(=N\NC(=O)c1cccs1)c1ccc2ccccc2c1	-	-	-	-	-	-	.	.
Cn1c2ccccc2c(=O)c2ccc(C#CC3(O)CCCCC3)cc21	-	59	-	-	-	-	66	65
O=C(Oc1ccc[nH]c1=O)c1cc([N+](=O)[O-])cc([N+](=O)[O-])c1	-	-	88	66	-	-	-	-
Cc1ccccc1NC(=S)Nc1ccc(Br)cc1	-	-	-	-	-	-	.	.
CCN(C(=O)CCc1nnc2ccc(NCc3ccco3)nn12)c1ccccc1	-	-	-	-	-	-	.	.
CCOC(=O)CC(=O)CSc1ncnc2c1nnn2-c1ccc(OC)cc1	-	-	-	-	-	-	.	.
O=C(O)c1ccc(N=NN2CCCCCC2)cc1	-	21	-	-	-	-	42	12
COc1ccc(Cl)cc1NC(=O)c1cnc2sccn2c1=O	-	-	-	-	-	-	.	.
CC(NC(=O)COC(=O)C1CCN(c2ccc(C(F)(F)F)cn2)CC1)c1ccc(Br)cc1 (stereo not given)	-	-	-	-	-	-	.	.
OCCNC(=S)Nc1cc(Cl)cc(Cl)c1	-	18	-	-	-	-	-	-
SMILES	SENP7 block	HSP90 refold inh	SENP6 inh	SENP8 block-1	SENP8 block-2	SENP1 inh	HSP90 inh confirm	FLuc counter
COc1ccc(OC)c(Cc2nnc(CCC(=O)NC3C4CC5CC(C4)CC3C5)o2)c1 (stereo not given)	-	18	-	-	-	-	-	-
CCOc1nc(-c2ccc(Cl)cc2)nc2ccccc12	-	-	-	-	-	-	.	.
Cc1ccc(NC(=O)c2ccc(S(=O)(=O)NCc3cccnc3)cc2)c(C)c1	-	-	-	-	-	-	.	.
CC(=O)Nc1ccc(S(=O)(=O)Nc2ccc3nc(C)sc3c2)cc1	-	.	-	-	-	-	.	.
CCOC(=O)N1CCN(S(=O)(=O)N2CCCC(C(=O)NCc3ccc(C)cc3)C2)CC1 (stereo not given)	.	.	.	.	-	-	.	.
CCOC(=O)Nc1ccc(=O)n(Cc2c(Cl)cccc2Cl)c1	-	-	-	-	-	-	.	.
Cc1cccc(NC(=S)NC(=O)/C=C/c2ccco2)n1	-	18	-	-	-	-	-	-
O=C(NC1CCCCC1)c1noc2c1CCCCC2	-	19	-	-	-	-	31	14
C/C(=N\Nc1ccc(C(=O)O)cc1)c1ccc(Br)cc1	-	46.0	-	-	-	-	77.5	67.3
CS(=O)(=O)c1ccc2nc(NC(=O)c3ccccc3Br)sc2c1	-	-	-	-	-	-	.	.
N#C/C(=C(/O)c1ccccc1F)c1nc2cc(C(F)(F)F)ccc2s1	-	-	-	-	-	-	.	.
Oc1c(C=Nc2cccc3cccnc23)sc2ccccc12	74.1	36.8	91.8	86.7	.	.	22.5	50.0
c1ccc(-n2cnc3cc(NCc4cccs4)ccc32)cc1	-	51	-	-	-	-	63	61
Cc1[nH]n(-c2ccccc2)c(=O)c1N=Nc1ccc(C(N)=O)cc1	-	25.2	-	-	-	-	39.0	-
Cc1nc(NC(=O)c2ccccc2)sc1-c1csc(Nc2ccc(C(=O)O)cc2)n1	.	30.9	.	.	-	-	-	-
Cc1ccccc1CN1CCN(C(=O)CC(C)C)CC1	-	-	-	-	-	-	.	.
COc1cccc(/C=N/NC(=O)CN(C)S(=O)(=O)c2ccccc2)c1OC	-	.	-	-	-	-	.	.
CCN1C(=O)[C@H]2[C@@H](c3ccc(-c4ccc(Cl)c(Cl)c4)c(OC)c3)N3CCCC[C@@]3(C(=O)OC)[C@H]2C1=O	-	.	-	-	-	-	.	.
C=CCOc1ccc(/C(O)=C2/C(=O)C(=O)N(CCCn3ccnc3)C2c2cccs2)cc1 (stereo not given)	-	-	-	-	-	-	.	.
O=c1cc(-c2ccccc2)[nH][nH]1	-	40	-	-	-	-	-	-
COCCn1c(C)cc(C(=O)Cn2nc(C(=O)O)c3ccccc3c2=O)c1C	-	67.5	-	-	-	-	74.9	-
Cc1ccc(C(=O)NCCn2cc(SCC(=O)Nc3cc(C)on3)c3ccccc32)cc1	-	29	-	-	-	-	31	-
O=[N+]([O-])c1ccc(O)c(N=Cc2sc3ccccc3c2O)c1	.	21.4	.	.	-	-	-	-
NNC(=O)c1cccc(COc2ccccc2Br)c1	-	38.6	-	-	-	-	36.3	9.8
O=C1CN(CC(=O)NC2CCCc3ccccc32)CCN1 (stereo not given)	-	-	-	-	-	-	.	.
O=C(Nc1ccon1)c1ccc(N2CCCCC2)c([N+](=O)[O-])c1	-	-	-	-	-	-	.	.
O=[N+]([O-])c1ccc(N2CCOCC2)cc1N1CCCCC1	-	-	-	-	-	-	.	.
O=c1cc(-c2ccccc2)oc2ccc(Cl)cc12	.	.	.	.	-	-	.	.

Screening data (PubChem)
